Experimental data taken from ChEMBL document CHEMBL1166005, “Discovery of tetrahydro-beta-carbolines as inhibitors of the mitotic kinesin KSP” (Bioorg Med Chem, 2010).

Legend:
A549 = test: Antiproliferative activity against human A549 cells after 48 hrs by SRB assay; details: A549, 48 h
[1] = molecular target: T1, Kinesin-like protein KIF11 (Homo sapiens, UniProt P52732); test: Inhibition of human Eg5 expressed in Escherichia coli assessed as microtubule-activated ATPase activity by spectrophotometry
T1 sequence (P52732 whole entry): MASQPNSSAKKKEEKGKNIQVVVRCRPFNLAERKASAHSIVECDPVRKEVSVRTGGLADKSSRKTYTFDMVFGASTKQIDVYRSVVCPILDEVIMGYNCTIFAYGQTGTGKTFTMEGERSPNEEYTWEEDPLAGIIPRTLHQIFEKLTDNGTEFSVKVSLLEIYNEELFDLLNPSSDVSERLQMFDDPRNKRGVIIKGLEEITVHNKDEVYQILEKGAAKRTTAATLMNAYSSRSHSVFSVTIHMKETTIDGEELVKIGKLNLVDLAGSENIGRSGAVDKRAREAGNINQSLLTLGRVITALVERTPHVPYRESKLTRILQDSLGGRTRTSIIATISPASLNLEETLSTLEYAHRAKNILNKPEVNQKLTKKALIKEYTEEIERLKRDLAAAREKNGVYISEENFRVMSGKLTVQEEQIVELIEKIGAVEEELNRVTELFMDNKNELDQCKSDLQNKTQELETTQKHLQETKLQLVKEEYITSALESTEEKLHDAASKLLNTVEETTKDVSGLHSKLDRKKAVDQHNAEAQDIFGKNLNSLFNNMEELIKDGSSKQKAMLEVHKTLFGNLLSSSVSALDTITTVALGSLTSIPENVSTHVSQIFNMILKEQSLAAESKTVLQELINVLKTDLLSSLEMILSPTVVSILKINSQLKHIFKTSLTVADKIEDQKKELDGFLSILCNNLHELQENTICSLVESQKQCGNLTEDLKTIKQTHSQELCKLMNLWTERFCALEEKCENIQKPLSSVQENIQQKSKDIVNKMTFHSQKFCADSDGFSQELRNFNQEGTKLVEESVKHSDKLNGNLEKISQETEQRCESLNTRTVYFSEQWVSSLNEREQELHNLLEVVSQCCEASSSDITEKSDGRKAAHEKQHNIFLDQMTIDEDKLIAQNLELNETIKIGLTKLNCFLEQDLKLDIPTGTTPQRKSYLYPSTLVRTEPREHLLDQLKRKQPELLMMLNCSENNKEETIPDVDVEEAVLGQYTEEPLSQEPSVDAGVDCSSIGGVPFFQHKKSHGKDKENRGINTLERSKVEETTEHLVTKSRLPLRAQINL
Outline: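 Eg5 residues 2-386 expressed from pET28a in E. coli (0.5 mM IPTG, 20 h at 20 °C), purified on SP-Sepharose then Mono-Q, and dialyzed into PIPES pH 7.5 ATPase buffer. Assay contained 20 mM PIPES pH 7.5, 5.0 mM MgCl2, 1 mM EGTA, paclitaxel-stabilized MTs, ATP and 2% DMSO. Started with ATP, 37 °C for 30 min; Pi detected by malachite green with citrate stop, A610. No-enzyme and no-MT backgrounds subtracted; means of ≥3 experiments.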

PC-3 = test: Antiproliferative activity against human PC3 cells after 48 hrs by SRB assay; details: PC-3, 48 h
AGS = test: Antiproliferative activity against human AGS cells after 48 hrs by SRB assay
HepG2 = test: Antiproliferative activity against human HepG2 cells after 48 hrs by SRB assay; details: HepG2, 48 h
HT-29 = test: Antiproliferative activity against human HT-29 cells after 48 hrs by SRB assay; details: HT-29, 48 h

SMILES	IC50 (A549) [µM]	IC50 [1] [µM]	IC50 (PC-3) [µM]	IC50 (AGS) [µM]	IC50 (HepG2) [µM]	IC50 (HT-29) [µM]
CCCC(=O)N1CCc2c([nH]c3ccc(C)cc23)C1c1c[nH]c2ccccc12 (racemic)	> 10	< 0.001				
CC(=O)N1CCc2c([nH]c3ccc(Cl)cc23)C1c1c[nH]c2ccccc12 (racemic)	9.8	0.337				
O=C(NCCO)C1Cc2c([nH]c3ccccc23)C(c2cccc(O)c2)N1 (racemic)	> 10	0.29				
CC(C)C(=O)N1CCc2c([nH]c3ccc(Cl)cc23)C1c1c[nH]c2ccccc12 (racemic)	6.83	1.7				
CC(C)Oc1cccc(C2c3[nH]c4ccc(Cl)cc4c3CCN2CCN)c1 (racemic)	8.7		> 10	8.39	> 10	7.44
Cc1ccc2[nH]c3c(c2c1)CCN(CCCCN)C3c1cccc(O)c1 (racemic)	9.19	0.454				
CCCC(=O)N1C(C(=O)OCC)Cc2c([nH]c3ccccc23)C1c1cccc(O)c1 (racemic)	> 10	0.224				
Nc1ccc(C(=O)N2CCc3c([nH]c4ccc(Cl)cc34)C2c2cccc(O)c2)cc1 (racemic)	6.66	0.076	7.3	6.07	8.52	6.3
Cc1ccc2[nH]c3c(c2c1)CCN(C)C3c1cccc(O)c1 (racemic)	8.73	0.462				
Cc1ccc2[nH]c3c(c2c1)CCN(CCN)C3c1cccc(O)c1 (racemic)	7.79	0.237				
Cc1ccc2[nH]c3c(c2c1)CCN(C(=O)C(C)C)C3c1c[nH]c2ccccc12 (racemic)	> 10	0.216				
CCOC(=O)C1Cc2c([nH]c3ccccc23)C(c2cccc(O)c2)N1C(=O)C(C)C (racemic)	> 10	0.38				
CCC(c1nc2cc(Cl)ccc2c(=O)n1Cc1ccccc1)N(CCCN(C)C)C(=O)c1ccc(Br)cc1 (stereo not given) [CK0106023]	7.02	0.049	> 10	5.1	> 10	3.33
NCCNC(=O)C1Cc2c([nH]c3ccccc23)C(c2cccc(O)c2)N1 (racemic)	> 10	0.065				
CCCN1CCc2c([nH]c3ccc(Cl)cc23)C1c1cccc(O)c1 (racemic)	1.55	0.169				
NCCCN1CCc2c([nH]c3ccc(Cl)cc23)C1c1cccc(O)c1 (racemic)	6.73	0.204				

SMILES	IC50 (A549) [µM]	IC50 [1] [µM]	IC50 (PC-3) [µM]	IC50 (AGS) [µM]	IC50 (HepG2) [µM]	IC50 (HT-29) [µM]
CCOC(=O)C1Cc2c([nH]c3ccccc23)C(c2cccc(O)c2)N1C(=O)CC (racemic)	> 10	0.075				
Cc1ccc2[nH]c3c(c2c1)CCN(C(=O)c1ccc(N)cc1)C3c1cccc(O)c1 (racemic)	7.93	0.05	> 10	8.86	> 10	7.47
Cc1ccc2[nH]c3c(c2c1)CCN(CCCN)C3c1cccc(O)c1 (racemic)	6.86	0.083				
Cc1ccc2[nH]c3c(c2c1)CCN(Cc1ccccc1)C3c1cccc(O)c1 (racemic)	6.86	12.4				
Oc1cccc(C2c3[nH]c4ccc(Cl)cc4c3CCN2Cc2ccccc2)c1 (racemic)	5.7	0.71				
CCOC(=O)C1Cc2c([nH]c3ccccc23)C(c2cccc(O)c2)N1C(C)=O (racemic)	> 10	0.724				
CCCC(=O)N1CCc2c([nH]c3ccc(Cl)cc23)C1c1c[nH]c2ccccc12 (racemic)	9.11	0.163	7.29	7.06	7.64	5.86
CCCC(=O)N1C(C(=O)O)Cc2c([nH]c3ccccc23)C1c1cccc(O)c1 (racemic)	> 10	3.45				
CC(=O)N1CCc2c([nH]c3ccc(C)cc23)C1c1c[nH]c2ccccc12 (racemic)	> 10	0.051				
CCC(=O)N1C(C(=O)O)Cc2c([nH]c3ccccc23)C1c1cccc(O)c1 (racemic)	> 10	0.118				
CN1CCc2c([nH]c3ccc(Cl)cc23)C1c1cccc(O)c1 (racemic)	1.38	0.664	> 10	0.75	> 10	7.4
NCCN1CCc2c([nH]c3ccc(Cl)cc23)C1c1cccc(O)c1 (racemic)	8.7	0.007				
NCCC(=O)N1CCc2c([nH]c3ccc(Cl)cc23)C1c1c[nH]c2ccccc12 (racemic)	1.79	0.043	1.55	6.16	> 10	6.28
NCCCCN1CCc2c([nH]c3ccc(Cl)cc23)C1c1cccc(O)c1 (racemic)	9.06	0.347				
CC(N)C(=O)N1CCc2c([nH]c3ccc(Cl)cc23)C1c1cccc(O)c1 (stereo not given)	5.65	0.483				
NCCC(=O)N1CCc2c([nH]c3c(Cl)cccc23)C1c1cccc(O)c1 (racemic)	0.94	0.04	1.28	1.31	7.47	5.75
